Values after ≈ are worked out from the molar mass of the structure shown.
Tests used:
Format in all cases: functional
[1] = system: Staphylococcus lugdunensis; assay: Antibacterial activity against Staphylococcus lugdunensis isolated from patient with diabetic foot infection assessed as percent resistant isolates after 18 to 24 hrs by broth microdilution method
Procedure, shortened: (§1)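 Aerobes subcultured on Trypticase soy blood agar, then broth microdilution in cation-adjusted Mueller-Hinton broth. Trays prepared in-house with twofold dilutions and stored at −70°C. Overnight colonies suspended to about 5 × 10^5 CFU/ml final. Read after 18 to 24 h at 37°C. QC strains included S. aureus ATCC 29213 and E. coli ATCC 25922.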

[2] = system: Staphylococcus haemolyticus; assay: Antibacterial activity against Staphylococcus haemolyticus isolated from patient with diabetic foot infection after 18 to 24 hrs by broth microdilution method
[3] = system: Staphylococcus epidermidis; assay: Antibacterial activity against Staphylococcus epidermidis isolated from patient with diabetic foot infection after 18 to 24 hrs by broth microdilution method
Procedure, shortened: (§2)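 Isolates were subcultured on Trypticase soy blood agar and tested by broth microdilution in cation-adjusted Mueller-Hinton broth. In-house trays of twofold drug dilutions were stored at −70°C. Overnight colonies gave a final inoculum of about 5 × 10^5 CFU/ml. Plates were read after 18 to 24 h at 37°C.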

Corynebacterium striatum [4] = assay: Antibacterial activity against Corynebacterium striatum isolated from patient with diabetic foot infection after 48 hrs by broth microdilution method
Procedure, shortened: (§3)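 Isolates were subcultured on Trypticase soy blood agar. Broth microdilution used cation-adjusted Mueller-Hinton broth with lysed horse blood, in-house trays of twofold drug dilutions stored at −70°C. Colonies from overnight growth gave a final inoculum of about 5 × 10^5 CFU/ml. Trays were read after 18 to 24 h at 37°C, up to 48 h for some strains.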

Streptococcus pyogenes = assay: Antibacterial activity against Streptococcus pyogenes isolated from patient with diabetic foot infection after 18 to 24 hrs by broth microdilution method
Procedure, shortened: (§4)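 Streptococcal isolates were subcultured on Trypticase soy blood agar. Broth microdilution used cation-adjusted Mueller-Hinton broth with lysed horse blood, in in-house trays of serial twofold drug dilutions stored at −70°C. Overnight colonies were suspended to a final inoculum of approximately 5 × 10^5 CFU/ml. MIC was read after 18 to 24 h incubation at 37°C.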

[5] = system: Staphylococcus lugdunensis; assay: Antibacterial activity against Staphylococcus lugdunensis isolated from patient with diabetic foot infection after 18 to 24 hrs by broth microdilution method
Procedure, shortened: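 Subcultured on Trypticase soy blood agar, then broth microdilution in cation-adjusted Mueller-Hinton broth. Trays were made in-house with serial twofold drug dilutions and stored at −70°C. Inoculum was colonies from overnight growth, final approximately 5 × 10^5 CFU/ml. MIC was read after 18 to 24 h at 37°C. QC strains: S. aureus ATCC 29213 and E. coli ATCC 25922.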

Corynebacterium simulans [6] = assay: Antibacterial activity against Corynebacterium simulans isolated from patient with diabetic foot infection assessed as percent resistant isolates after 48 hrs by broth microdilution method
Procedure, shortened: (§5)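 Isolates subcultured on Trypticase soy blood agar. Broth microdilution in cation-adjusted Mueller-Hinton broth with lysed horse blood, using in-house twofold dilution trays stored at −70°C. Inoculum from overnight colonies at about 5 × 10^5 CFU/ml final. Read after 18 to 24 h at 37°C, up to 48 h for some Corynebacterium strains.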

Staphylococcus aureus [7] = assay: Antibacterial activity against methicillin-sensitive Staphylococcus aureus isolated from patient with diabetic foot infection assessed as percent resistant isolates after 18 to 24 hrs by broth microdilution method
Procedure, shortened: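 Isolates grown on Trypticase soy blood agar, then tested by broth microdilution in unsupplemented cation-adjusted Mueller-Hinton broth. In-house trays held serial twofold drug dilutions and were stored at −70°C. Overnight colonies were suspended to a final inoculum near 5 × 10^5 CFU/ml, and trays read after 18–24 h at 37°C. QC strains: S. aureus ATCC 29213, E. coli ATCC 25922.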

Corynebacterium accolens [8] = assay: Antibacterial activity against Corynebacterium accolens isolated from patient with diabetic foot infection after 48 hrs by broth microdilution method; procedure, shortened: as §3
Corynebacterium simulans [9] = assay: Antibacterial activity against Corynebacterium simulans isolated from patient with diabetic foot infection after 48 hrs by broth microdilution method; procedure, shortened: as §3
Corynebacterium jeikeium = assay: Antibacterial activity against Corynebacterium jeikeium isolated from patient with diabetic foot infection assessed as percent resistant isolates after 48 hrs by broth microdilution method; procedure, shortened: as §5
Corynebacterium accolens [10] = assay: Antibacterial activity against Corynebacterium accolens isolated from patient with diabetic foot infection assessed as percent resistant isolates after 48 hrs by broth microdilution method; procedure, shortened: as §5
Corynebacterium striatum [11] = assay: Antibacterial activity against Corynebacterium striatum isolated from patient with diabetic foot infection assessed as percent resistant isolates after 48 hrs by broth microdilution method; procedure, shortened: as §5
Streptococcus agalactiae = assay: Antibacterial activity against Streptococcus agalactiae isolated from patient with diabetic foot infection after 18 to 24 hrs by broth microdilution method; procedure, shortened: as §4
Proteus mirabilis = assay: Antibacterial activity against Proteus mirabilis isolated from patient with diabetic foot infection after 18 to 24 hrs by broth microdilution method; procedure, shortened: as §2
Klebsiella aerogenes = assay: Antibacterial activity against Enterobacter aerogenes isolated from patient with diabetic foot infection after 18 to 24 hrs by broth microdilution method; procedure, shortened: as §2
Enterococcus faecalis = assay: Antibacterial activity against Enterococcus faecalis after 44 to 48 hrs by agar dilution method
Enterobacter cloacae = assay: Antibacterial activity against Enterobacter cloacae isolated from patient with diabetic foot infection after 18 to 24 hrs by broth microdilution method; procedure, shortened: as §2
Bacteroides fragilis = assay: Antibacterial activity against Bacteroides fragilis ATCC 25285 after 44 to 48 hrs by agar dilution method
Procedure, shortened: (§6)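 CLSI M11-A7 agar dilution: serial twofold drug dilutions made on the test day and added to molten agar. Spots of 10^5 CFU were applied by replicator, with drug-free control plates inoculated before and after each set. Incubation was 44 to 48 h at 37°C in an anaerobic chamber. MIC was the lowest concentration giving no growth or a marked change in growth versus controls.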

Klebsiella oxytoca = assay: Antibacterial activity against Klebsiella oxytoca isolated from patient with diabetic foot infection after 18 to 24 hrs by broth microdilution method; procedure, shortened: as §2
Escherichia coli = assay: Antibacterial activity against Escherichia coli ATCC 25922 after 44 to 48 hrs by agar dilution method
Staphylococcus aureus [12] = assay: Antibacterial activity against Staphylococcus aureus ATCC 29213 after 44 to 48 hrs by agar dilution method
Proteus vulgaris = assay: Antibacterial activity against Proteus vulgaris isolated from patient with diabetic foot infection after 18 to 24 hrs by broth microdilution method; procedure, shortened: as §2
Corynebacterium = assay: Antibacterial activity against multi drug-resistant Corynebacterium assessed as percent of susceptible isolates at =< 4 ug/ml by NCCLS M7-A6 method
Providencia rettgeri = assay: Antibacterial activity against Proteus rettgeri isolated from patient with diabetic foot infection assessed as percent resistant isolates after 18 to 24 hrs by broth microdilution method; procedure, shortened: as §1
Clostridioides difficile = assay: Antibacterial activity against Clostridium difficile ATCC 700057 after 44 to 48 hrs by agar dilution method; procedure, shortened: as §6

Compound	Activity [1]	MIC50 [2]	MIC90 [2]	MIC50 [3]	MIC90 [3]	MIC50 (Corynebacterium striatum [4])	MIC90 (Corynebacterium striatum [4])	MIC50 (Streptococcus pyogenes)	MIC90 (Streptococcus pyogenes)	MIC50 [5]	MIC90 [5]	Activity (Staphylococcus aureus [7])	MIC50 (Corynebacterium accolens [8])	MIC90 (Corynebacterium accolens [8])	MIC50 (Corynebacterium simulans [9])	MIC90 (Corynebacterium simulans [9])	MIC50 (Streptococcus agalactiae)	MIC90 (Streptococcus agalactiae)	further results
CCC[C@@H]1C[C@@H](C(=O)N[C@@H]([C@H]2O[C@H](SC)[C@H](O)[C@@H](O)[C@H]2O)[C@H](C)Cl)N(C)C1 [CLINDAMYCIN]	13%	0.125 µg/mL (≈ 0.294 µM)	8 µg/mL (≈ 18.8 µM)	0.25 µg/mL (≈ 0.588 µM)	> 64 µg/mL	2 µg/mL (≈ 4.71 µM)	> 64 µg/mL	0.125 µg/mL (≈ 0.294 µM)	> 64 µg/mL	0.125 µg/mL (≈ 0.294 µM)	> 64 µg/mL	0%	2 µg/mL (≈ 4.71 µM)	> 64 µg/mL	2 µg/mL (≈ 4.71 µM)	> 64 µg/mL	0.125 µg/mL (≈ 0.294 µM)	> 64 µg/mL	Activity (Corynebacterium simulans [6]): 78%; Activity (Corynebacterium jeikeium): 100%; Activity (Corynebacterium accolens [10]): 78%; Activity (Corynebacterium striatum [11]): 78%
C[C@@H](O)[C@H]1C(=O)N2C(C(=O)O)=C(S[C@@H]3CN[C@H](CNS(N)(=O)=O)C3)[C@H](C)[C@H]12 [DORIPENEM]	0%	0.5 µg/mL (≈ 1.19 µM)	16 µg/mL (≈ 38 µM)	0.25 µg/mL (≈ 0.595 µM)	2 µg/mL (≈ 4.76 µM)	0.125 µg/mL (≈ 0.297 µM)	0.25 µg/mL (≈ 0.595 µM)	≤ 0.015 µg/mL	≤ 0.015 µg/mL	0.125 µg/mL (≈ 0.297 µM)	0.125 µg/mL (≈ 0.297 µM)	0%	0.125 µg/mL (≈ 0.297 µM)	0.25 µg/mL (≈ 0.595 µM)	0.125 µg/mL (≈ 0.297 µM)	0.25 µg/mL (≈ 0.595 µM)	≤ 0.015 µg/mL	0.03 µg/mL (≈ 0.0713 µM)	MIC50 (Proteus mirabilis): 0.125 µg/mL (≈ 0.297 µM); MIC90 (Proteus mirabilis): 0.25 µg/mL (≈ 0.595 µM); MIC50 (Klebsiella aerogenes): 0.06 µg/mL (≈ 0.143 µM); MIC90 (Klebsiella aerogenes): 0.25 µg/mL (≈ 0.595 µM); MIC (Enterococcus faecalis): 2 µg/mL (≈ 4.76 µM); MIC50 (Enterobacter cloacae): 0.06 µg/mL (≈ 0.143 µM); MIC90 (Enterobacter cloacae): 0.25 µg/mL (≈ 0.595 µM); MIC (Bacteroides fragilis): 0.125 µg/mL (≈ 0.297 µM); MIC50 (Klebsiella oxytoca): 0.06 µg/mL (≈ 0.143 µM); MIC90 (Klebsiella oxytoca): 0.125 µg/mL (≈ 0.297 µM); MIC (Escherichia coli): ≤ 0.015 µg/mL; MIC (Staphylococcus aureus [12]): 0.03 µg/mL (≈ 0.0713 µM); MIC50 (Proteus vulgaris): 0.125 µg/mL (≈ 0.297 µM); MIC90 (Proteus vulgaris): 0.25 µg/mL (≈ 0.595 µM); Activity (Corynebacterium): 40%; Activity (Providencia rettgeri): 0%; MIC (Clostridioides difficile): 2 µg/mL (≈ 4.76 µM)

— ChEMBL document CHEMBL1153560, “In vitro activities of doripenem and six comparator drugs against 423 aerobic and anaerobic bacterial isolates from infected diabetic foot wounds” (2008)
